The results in this text go back to ChEMBL document CHEMBL1142321, “Selection of a respiratory syncytial virus fusion inhibitor clinical candidate. 2. Discovery of a morpholinopropylaminobenzimidazole derivative (TMC353121)” (J Med Chem, 2008).

The nature of data set [1]: Cytotoxicity against human HeLaM cells by MTT assay. Type of data set: functional, M-HeLa. (Tetrazolium dyes change colour on reduction, which living cells bring about.)
Data set [2] relates to Respiratory syncytial virus. The data set can be described thus: Inhibition of RSV by MTT assay. It is filed as functional, organism-based. The note with it: human respiratory syncytial virus. In short, it runs like this:
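HeLaM epithelial-like cells infected with RSV with or without a range of compound concentrations; viability read by MTT after 1 week incubation. OD measured spectrophotometrically and pEC50 derived. Virus, cell and cytotoxicity controls on every plate, reference compounds in every test; runs failing control criteria rejected.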

Data set [3] is described as follows: Half life in Sprague-Dawley rat lung. It is filed as ADME, organism-based.

Broadly, the pCC50 is the CC50 on a negative log10 scale, so that one unit is a factor of ten. Lower therefore signals a high CC50. By EC50 is commonly meant the concentration that produces a half-maximal response. Low readings indicate a more potent agent, high ones a less potent agent. The compound `Cc1cccc(/C=C/c2ccc3nc(NC4CCN(C)CC4)n(Cc4nc(C)ccc4O)c3c2)c1` gave a pCC50 in data set [1] of 5.6. This compound also showed an EC50 in data set [2] of 501 nM.

`Cc1cccc(NCc2ccc3nc(NCCCN4CCOCC4)n(Cc4nc(C)ccc4O)c3c2)c1` showed a negative-log CC50 (pCC50) in data set [1] of 4.9. Besides, in data set [2], the EC50 was 2.51 nM.

In data set [1], `Cc1cccc(C(=O)Nc2ccc3nc(NC4CCN(C)CC4)n(Cc4nc(C)ccc4O)c3c2)c1` had a pCC50 of 4.3. For the same compound, the concentration giving a half-maximal response (EC50) in data set [2] is 63.1 nM.

As to `Cc1cccc(CNc2ccc3nc(NC4CCN(C)CC4)n(Cc4nc(C)ccc4O)c3c2)c1`, the pCC50 in data set [1] stood at 4.8. This compound also had an EC50 in data set [2] of 15.8 nM.

Take `Cc1ccc(O)c(Cn2c(NC3CCN(C)CC3)nc3ccc(CN(CCO)c4ccccc4)cc32)n1`: in data set [1], the pCC50 is given as below 4. This compound also gave an EC50 in data set [2] of 3.16 nM.

For orientation: half-life means the time needed for the level to fall by half in the phase considered. High values mean slow decline, low ones rapid decline. In data set [3], `Cc1cc(C)cc(NCc2ccc3nc(NCCCN4CCOCC4)n(Cc4nc(C)ccc4O)c3c2)c1` gave a half-life of 13.7 h. Besides, in data set [1], the pCC50 is 5. In addition, the EC50 in data set [2] is 1 nM.

As to `Cc1cccc(NCc2ccc3nc(NC4CCN(C)CC4)n(Cc4nc(C)ccc4O)c3c2)c1`, the pCC50 in data set [1] came to 4.7. Further, the EC50 in data set [2] was 5.01 nM.

Take `Cc1ccc(O)c(Cn2c(NC3CCN(CCN)CC3)nc3c(C)cccc32)n1` [JNJ 2408068]: the negative-log CC50 (pCC50) in data set [1] is below 4. In data set [2], this compound had an EC50 of 0.251 nM.

In the case of `Cc1cccc(CCc2ccc3nc(NC4CCN(CCN)CC4)n(Cc4nc(C)ccc4O)c3c2)c1`, the pCC50 in data set [1] came to 4.9. For the same compound, in data set [2], it took 1 nM to reach a half-maximal effect (EC50).

`Cc1cc(C)cc(N(CCCC(N)=O)Cc2ccc3nc(NCCCN4CCOCC4)n(Cc4nc(C)ccc4O)c3c2)c1`: the half-life in data set [3] was 10.4 h. In data set [1], the pCC50 was determined as 4.7. In data set [2], the EC50 was 0.251 nM.

As to `Cc1cc(C)cc(NCc2ccc3nc(NCCc4ccccc4)n(Cc4nc(C)ccc4O)c3c2)c1`, the pCC50 in data set [1] stood at 4.4. The EC50 in data set [2] was above 100000 nM.

`Cc1ccc(O)c(Cn2c(NCCCN3CCOCC3)nc3ccc(CN(CCO)c4ccccc4)cc32)n1` yielded a pCC50 in data set [1] of 4.3. Moreover, the EC50 in data set [2] is 3.16 nM.

Compound `Cc1cc(C)cc(N(CCO)Cc2ccc3nc(NCCCN4CCOCC4)n(Cc4nc(C)ccc4O)c3c2)c1` had a half-life in data set [3] of 19.6 h. The pCC50 in data set [1] worked out at 4.4. Besides, the EC50 in data set [2] is 0.501 nM.

On to `Cc1cccc(CCc2ccc3nc(NC4CCN(C)CC4)n(Cc4nc(C)ccc4O)c3c2)c1`, for which the pCC50 in data set [1] stood at 5.9. In data set [2], this compound gave an EC50 of 20 nM.

The compound `Cc1cc(C)cc(N(CCO)Cc2ccc3nc(NC4CCN(C)CC4)n(Cc4nc(C)ccc4O)c3c2)c1` returned a pCC50 in data set [1] of 4.4. For the same compound, a half-maximal response in data set [2] (EC50) required 0.398 nM.
